Data set [1] deals with T1, Lipoprotein lipase (Bos taurus) (UniProt P11151).
T1 sequence (whole entry): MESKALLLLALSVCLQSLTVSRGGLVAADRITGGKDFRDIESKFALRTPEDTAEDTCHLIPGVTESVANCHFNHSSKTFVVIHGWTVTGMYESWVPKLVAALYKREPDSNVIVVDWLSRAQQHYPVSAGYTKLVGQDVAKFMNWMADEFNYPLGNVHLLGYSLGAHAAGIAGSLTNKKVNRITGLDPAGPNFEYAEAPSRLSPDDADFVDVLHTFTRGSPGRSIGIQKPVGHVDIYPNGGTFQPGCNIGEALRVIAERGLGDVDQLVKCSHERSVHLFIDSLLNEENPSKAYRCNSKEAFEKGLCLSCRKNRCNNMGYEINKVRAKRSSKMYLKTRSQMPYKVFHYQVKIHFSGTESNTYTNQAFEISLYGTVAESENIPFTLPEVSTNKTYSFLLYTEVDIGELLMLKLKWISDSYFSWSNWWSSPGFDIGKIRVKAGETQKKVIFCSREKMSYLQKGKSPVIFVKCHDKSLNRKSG
Nature of the data set: Activation of bovine recombinant lipoprotein lipase at 100 uM using p-Nitrophenyl butyrate as substrate by HTS assay. Put shortly:
(§1)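 Recombinant LPL screened at 100 µM in a 384-well format with p-nitrophenyl butyrate as substrate. […] release was read as absorbance at 405 nm, and activity was expressed as fold change in absorbance.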

The test system of data set [2] is Mus musculus. Nature of the data set: In vivo activation of lipoprotein lipase in high fat diet fed C57BL/6 mouse assessed as reduction in total body fat content at 1 to 10 mg/kg, ip administered daily on last week of 4 months study until end. Format: functional, organism-based. Summed up:
(§2)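 Mice fed a high-fat diet (60% kcal from fat) for four months, with daily i.p. dosing at 10 mg/kg during the final week. A dose-response at 1, 5 and 10 mg/kg was used to select the dose. Body weight, total body fat and lean mass were measured by EchoMRI before sacrifice. Mean ± S.D., n = 4.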

The subject of data set [3] is Mus musculus. Nature of the data set: In vivo activation of lipoprotein lipase in high fat diet fed C57BL/6 mouse at 10 mg/kg, ip administered daily on last week of 4 months study until end by fluorescence assay. Format: functional, organism-based.
The subject of data set [4] is Mus musculus. In words: Reduction in serum cholesterol level in high fat diet fed C57BL/6 mouse at 10 mg/kg, ip administered daily on last week of 4 months study until end. Format: functional, organism-based. Put shortly:
(§3)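 Serum triglycerides and cholesterol measured with commercial kits after sacrifice. Mice had four months of high-fat diet, with 10 mg/kg i.p. given in the last week. Mean ± SE, n = 3.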

Data set [5] has as its system Mus musculus. In words: In vivo activation of lipoprotein lipase in high fat diet fed C57BL/6 mouse assessed as reduction in body weight at 1 to 10 mg/kg, ip administered daily on last week of 4 months study until end. Format: functional, organism-based. Summed up: as §2
The subject of data set [6] is Mus musculus. In words: Reduction in lipid accumulation in high fat diet fed C57BL/6 mouse liver at 10 mg/kg, ip administered daily on last week of 4 months study until end by hematoxylin and eosin staining based assay. In kind it is functional, organism-based. Summed up: (§4)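 After four months of high-fat diet with 10 mg/kg i.p. dosing over the final week, livers were examined by gross morphology and size. Sections were stained with hematoxylin and eosin and viewed at 20X to assess lipid accumulation.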

Data set [7] relates to Mus musculus. Nature of the data set: Reduction in serum triglycerides level in high fat diet fed C57BL/6 mouse at 10 mg/kg, ip administered daily on last week of 4 months study until end. In kind it is functional, organism-based. Summed up: as §3
For data set [8], the system named is Mus musculus. In words: Hepatoprotective activity against high fat diet fed C57BL/6 mouse liver assessed as increase in SIRT1 level at 10 mg/kg, ip administered daily on last week of 4 months study until end. In kind it is functional, organism-based. Put shortly: (§5)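 Mice on a high-fat diet for four months were dosed at 10 mg/kg for seven days. Hepatic protein levels of SIRT1 or LC3 were then measured. n = 5 mice; significance at P<0.05.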

Data set [9] deals with Mus musculus. In words: Hepatoprotective activity against high fat diet fed C57BL/6 mouse liver assessed as increase in LC3 level at 10 mg/kg, ip administered daily on last week of 4 months study until end. In kind it is functional, organism-based. Summed up:
as §5

For data set [10], the target named is T1, Lipoprotein lipase (Bos taurus). In words: Activation of bovine recombinant lipoprotein lipase at 100 uM using p-Nitrophenyl butyrate as substrate by HTS assay relative to NO-1886. Put shortly:
as §1

Data set [11] concerns Mus musculus. In words: Toxicity in high fat diet fed C57BL/6 mouse liver assessed as morphological changes at 10 mg/kg, ip administered daily on last week of 4 months study until end by hematoxylin and eosin staining based assay. In kind it is organism-based. The settings on record: in vivo, 2922 h. Put shortly:
as §4

Data set [12] addresses T1, Lipoprotein lipase (Bos taurus). Nature of the data set: Inhibition of bovine recombinant lipoprotein lipase at 100 uM using p-Nitrophenyl butyrate as substrate by HTS assay. Put shortly: as §1
A further data set concerns Rattus norvegicus. Nature of the data set: In vivo activation of lipoprotein lipase in STZ-induced diabetes rat model relative to control. In kind it is functional.
Substrate in data set [13]: CC1(C)CC1(C(=O)NCCCn1ccnc1)c1ccc(F)cc1
In words: Binding affinity to bovine recombinant lipoprotein lipase assessed as Km for substrate using p-Nitrophenyl butyrate as substrate by Lineweaver-Burk plot analysis (reference value: 8.15 mM). To be noted: Bos taurus.

Calls of active or inactive are those of the source. The calls are words filed in the database; no cut-off is given here.

Take `CC1(C)CC1(C(=O)NCCCCN1CCOCC1)c1ccc(F)cc1` (configuration not stated): the result in data set [1] was Active. With `CC1(C)CC1(C(=O)NCCCn1ccnc1)c1ccc(F)cc1` (configuration not stated), the outcome (in the data set on Mus musculus [2]; in data set [1]; in the data set with Mus musculus [3]; in the data set with Mus musculus [4]; with Mus musculus [5]; in the data set with Mus musculus [6]) was Active. In addition, the result in the data set on Mus musculus [7], in the data set on Mus musculus [8] and in the data set on Mus musculus [9] was Active. In data set [10], the fold change (FC) amounted to 2. Further, the Activity result in the data set with Mus musculus [11] is “Non-Toxic”. On to `O=C(Cc1ccc(S)cc1)NCCCn1ccnc1`, for which, in [12], the inhibition entry was “Active”. Take `O=C(Cc1ccc(Cl)cc1)NCCCn1ccnc1`: in data set [1], the outcome was Active. Consider `CC1(C)CC1(C(=O)NCCNc1cccnc1)c1ccc(F)cc1` (configuration not stated), for which the inhibition entry in [12] is “Active”. On to `O=C(Cc1ccc(F)cc1)NCCCn1ccnc1`, for which the outcome in data set [1] was Active.

As for `O=C(Cc1ccccc1)NCCCn1ccnc1`, the result in data set [1] was Active. In the case of `Cc1cccnc1CN1CCN(C(=O)C2(c3ccc(F)cc3)CC2(C)C)CC1` (configuration not stated), the inhibition entry in data set [12] is “Active”. On the same count and under the same terms, the result for `O=C(Cc1ccc(O)cc1)NCCCn1ccnc1` reads “Active”.

`CCOP(=O)(Cc1ccc(C(=O)Nc2ccc(Br)cc2C#N)cc1)OCC` [IBROLIPIM] gave an Activity with Rattus norvegicus of 59%. `CC1(C)CC1(C(=O)NCCCc1csc(N)n1)c1ccc(F)cc1` (configuration not stated): the inhibition entry in data set [12] was “Active”.

B1: Lipoprotein lipase (Bos taurus), P11151 (protein)
chain: T1 sequence (whole entry)
A word on the Km: it is the concentration of substrate that gives half-maximal velocity. As for B1, the Km in [13] was 648 µM.

These data come from ChEMBL document CHEMBL3872250, “Structure-activity and in vivo evaluation of a novel lipoprotein lipase (LPL) activator” (Bioorg Med Chem Lett, 2017).
